Each block holds one compound with its values, some of them ahead of it.
Assays:
[1] = Solubility in 100 mM phosphate buffer at pH 7.0; format: physicochemical
[2] = Dissociation constant, pKa of the compound; format: physicochemical
[3] = Inhibition of Plasmodium falciparum thioredoxin reductase at pH 7.4
Procedure, shortened: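 Recombinant P. falciparum TrxR, at 25°C in 100 mM potassium phosphate, 2 mM EDTA (pH 7.4). Cognate-substrate reaction was run with 10 mU/ml enzyme, NADPH and P. falciparum thioredoxin 1 as substrate. IC50 taken as Ki, assuming noncompetitive inhibition.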

[4] = target: T1, Thioredoxin reductase 1, cytoplasmic (Homo sapiens, UniProt Q16881); assay: Inhibition of human recombinant TrxR1 at pH 7.4
T1 sequence (Q16881 whole entry): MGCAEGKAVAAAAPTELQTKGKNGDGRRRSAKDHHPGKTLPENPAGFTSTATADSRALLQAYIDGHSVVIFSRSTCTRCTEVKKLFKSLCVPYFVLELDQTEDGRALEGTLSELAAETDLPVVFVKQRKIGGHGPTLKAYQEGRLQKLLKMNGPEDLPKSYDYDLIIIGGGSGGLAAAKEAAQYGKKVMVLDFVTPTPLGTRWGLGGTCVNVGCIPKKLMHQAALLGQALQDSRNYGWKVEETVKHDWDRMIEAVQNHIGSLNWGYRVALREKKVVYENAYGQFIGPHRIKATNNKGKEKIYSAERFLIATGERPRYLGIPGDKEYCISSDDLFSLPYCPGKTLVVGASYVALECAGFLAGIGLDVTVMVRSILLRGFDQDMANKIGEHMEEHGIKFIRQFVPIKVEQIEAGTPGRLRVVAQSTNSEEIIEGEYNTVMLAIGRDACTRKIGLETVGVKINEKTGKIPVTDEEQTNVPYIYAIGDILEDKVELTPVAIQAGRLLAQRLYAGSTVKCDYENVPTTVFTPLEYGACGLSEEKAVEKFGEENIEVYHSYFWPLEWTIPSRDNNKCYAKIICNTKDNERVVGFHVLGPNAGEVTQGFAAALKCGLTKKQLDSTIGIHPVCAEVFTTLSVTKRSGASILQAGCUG
Procedure, shortened: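 Human TrxR (recombinant, or from placenta) was assayed at 10 mU/ml, 25°C, with its physiological substrate. The buffer was 100 mM potassium phosphate and 2 mM EDTA at pH 7.4, with NADPH as reductant. Routine measurements used His-tagged human thioredoxin 1 Cys73Ser. MB came from stocks in water. IC50 values were treated as Ki, assuming noncompetitive inhibition.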

[5] = target: T2, Dihydrolipoyl dehydrogenase, mitochondrial (Sus scrofa, UniProt P09623); assay: Inhibition of pig recombinant dihydrolipoamide dehydrogenase at pH 7.3
T2 sequence (P09623 whole entry): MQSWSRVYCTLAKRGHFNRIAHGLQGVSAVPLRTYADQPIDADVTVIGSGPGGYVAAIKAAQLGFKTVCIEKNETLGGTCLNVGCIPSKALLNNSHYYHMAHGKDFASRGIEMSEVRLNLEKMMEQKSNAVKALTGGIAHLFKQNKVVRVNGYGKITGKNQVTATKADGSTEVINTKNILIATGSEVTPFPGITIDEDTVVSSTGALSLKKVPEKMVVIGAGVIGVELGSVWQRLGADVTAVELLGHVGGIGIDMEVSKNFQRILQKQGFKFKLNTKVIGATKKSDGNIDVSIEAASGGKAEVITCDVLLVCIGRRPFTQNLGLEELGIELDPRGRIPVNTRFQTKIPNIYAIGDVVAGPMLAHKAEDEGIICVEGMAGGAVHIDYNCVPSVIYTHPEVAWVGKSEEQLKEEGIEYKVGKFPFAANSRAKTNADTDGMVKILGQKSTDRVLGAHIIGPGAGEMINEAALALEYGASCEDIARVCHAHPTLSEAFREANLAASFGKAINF

[6] = Inhibition of Plasmodium falciparum glutathione reductase at pH 6.9
Procedure, shortened: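 Recombinant P. falciparum GR, assayed at 25°C in 47 mM potassium phosphate, 1 mM EDTA, 200 mM KCl (pH 6.9). Physiological GSSG reduction was run with 10 mU/ml enzyme and NADPH. IC50 values were taken as Ki, assuming noncompetitive inhibition.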

[7] = target: T3, Dihydrolipoyl dehydrogenase (Plasmodium falciparum, UniProt Q6KCB6); assay: Inhibition of Plasmodium falciparum recombinant dihydrolipoamide dehydrogenase at pH 7.3
T3 sequence (Q6KCB6 whole entry): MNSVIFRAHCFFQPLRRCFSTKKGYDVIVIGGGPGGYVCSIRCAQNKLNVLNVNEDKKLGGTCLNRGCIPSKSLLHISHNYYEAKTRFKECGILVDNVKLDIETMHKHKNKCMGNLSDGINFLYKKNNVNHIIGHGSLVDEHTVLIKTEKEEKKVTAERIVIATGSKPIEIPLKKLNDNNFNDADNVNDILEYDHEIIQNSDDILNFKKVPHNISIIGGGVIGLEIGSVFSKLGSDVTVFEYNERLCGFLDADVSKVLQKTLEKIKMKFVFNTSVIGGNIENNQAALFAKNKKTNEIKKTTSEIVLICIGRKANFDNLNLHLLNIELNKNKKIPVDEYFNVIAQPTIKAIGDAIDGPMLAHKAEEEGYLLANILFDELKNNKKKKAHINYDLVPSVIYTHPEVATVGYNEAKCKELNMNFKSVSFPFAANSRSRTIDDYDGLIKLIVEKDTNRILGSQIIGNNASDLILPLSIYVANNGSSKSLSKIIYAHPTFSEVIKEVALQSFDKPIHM

Plasmodium falciparum = assay: Antiplasmodial activity after 42 hrs against chloroquine-resistant Plasmodium falciparum K1 treated for 6 hrs by Giemsa stain; format: functional, organism-based
[8] = Inhibition of human recombinant glutathione reductase C63A mutant expressed in Escherichia coli SG5 at pH 6.9
[9] = target: T4, Glutathione reductase, mitochondrial (Homo sapiens, UniProt P00390); assay: Inhibition of human recombinant glutathione reductase at pH 6.9
T4 sequence (P00390 whole entry): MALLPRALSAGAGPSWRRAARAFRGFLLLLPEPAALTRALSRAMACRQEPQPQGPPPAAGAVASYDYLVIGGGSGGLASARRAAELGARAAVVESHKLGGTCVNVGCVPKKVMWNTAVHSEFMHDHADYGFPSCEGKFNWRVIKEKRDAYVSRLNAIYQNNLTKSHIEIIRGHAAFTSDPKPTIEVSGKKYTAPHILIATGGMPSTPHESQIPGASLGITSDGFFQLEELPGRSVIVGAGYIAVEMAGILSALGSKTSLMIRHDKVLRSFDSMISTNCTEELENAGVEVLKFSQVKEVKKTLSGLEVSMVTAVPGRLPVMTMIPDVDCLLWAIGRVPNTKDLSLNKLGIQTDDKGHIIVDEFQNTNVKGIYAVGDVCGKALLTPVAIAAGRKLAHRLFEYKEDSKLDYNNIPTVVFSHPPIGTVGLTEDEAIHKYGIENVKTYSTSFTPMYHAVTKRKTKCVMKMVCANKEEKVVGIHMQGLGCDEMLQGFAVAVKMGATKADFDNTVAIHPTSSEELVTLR
Procedure, shortened: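 Recombinant human GR was assayed with its physiological disulfide substrate at 10 mU/ml enzyme and 25°C. The buffer was 47 mM potassium phosphate, 1 mM EDTA and 200 mM KCl at pH 6.9, with NADPH as reductant. MB came from stocks in water. IC50 values were treated as Ki, assuming noncompetitive inhibition.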

[10] = Inhibition of human recombinant glutathione reductase C58A/C63A mutant expressed in Escherichia coli SG5 at pH 6.9
[11] = Stability at pH 5.0; format: physicochemical; details: buffer
[12] = Inhibition of human recombinant glutathione reductase C58A mutant expressed in Escherichia coli SG5 at pH 6.9
Albumin = Albumin (Bos taurus, UniProt P02769); assay: Binding affinity to bovine serum albumin by fluorescence spectroscopy; format: ADME; details: read-out: Kdiss
Albumin, sequence (P02769 whole entry): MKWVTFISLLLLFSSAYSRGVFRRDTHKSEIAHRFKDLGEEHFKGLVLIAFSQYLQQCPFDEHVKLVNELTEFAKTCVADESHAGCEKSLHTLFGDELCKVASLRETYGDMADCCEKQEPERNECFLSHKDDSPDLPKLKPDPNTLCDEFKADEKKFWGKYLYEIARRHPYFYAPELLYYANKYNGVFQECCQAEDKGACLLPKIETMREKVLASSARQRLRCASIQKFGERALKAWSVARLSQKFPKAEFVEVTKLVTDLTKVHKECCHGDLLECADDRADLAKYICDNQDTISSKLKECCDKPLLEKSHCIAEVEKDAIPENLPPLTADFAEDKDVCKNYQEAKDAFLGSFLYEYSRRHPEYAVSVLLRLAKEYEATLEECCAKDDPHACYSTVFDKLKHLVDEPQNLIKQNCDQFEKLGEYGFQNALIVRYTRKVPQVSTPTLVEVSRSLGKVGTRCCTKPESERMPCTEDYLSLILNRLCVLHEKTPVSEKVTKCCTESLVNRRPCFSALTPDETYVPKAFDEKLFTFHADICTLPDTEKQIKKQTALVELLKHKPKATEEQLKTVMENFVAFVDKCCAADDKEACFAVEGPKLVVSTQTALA

solubility [1]: < 50 µM
pKa [2]: 4.5
Structure (SMILES): CN(C)c1ccc2c(c1)Sc1cc(N(C)C)ccc1N2 [HYDROMETHYLTHIONINE]

Structure (SMILES): CN(C)c1ccc2nc3ccc(N(C)C)cc3[s+]c2c1.[Cl-] [METHYLENE BLUE ANHYDROUS]
IC50 [3]: 59 µM
IC50 [4]: 30 µM
IC50 [5]: > 1000 µM
IC50 [6]: 5.4 µM
IC50 [7]: > 1000 µM
EC50 (Plasmodium falciparum): 0.0065 µM
IC50 [8]: Not Active
IC50 [9]: 16.4 µM
IC50 [10]: Not Active
Stability [11]: Stable
IC50 [12]: Not Active
Kd (Albumin): 2.9 µM
